Experimental data from ChEMBL document CHEMBL3112482, “Nonclassical antifolates, part 5. Benzodiazepine analogs as a new class of DHFR inhibitors: synthesis, antitumor testing and molecular modeling study” (Eur J Med Chem, 2014).

Assays:
Assay type in all cases: functional
MDA-MB-435 = experiment: Growth inhibition of human MDA-MB-435 cells at 10 uM after 48 hrs; conditions: MDA-MB-435, 48 h, read-out: GI
Method in brief: (§1)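 Single-dose primary screen in the NCI 60 human tumour cell line panel, run at the NCI facility. The panel covers nine subpanels: leukaemia, non-small cell lung, colon, CNS, melanoma, ovarian, renal, prostate and breast. Read-out was percent growth of treated cells, shown as a mean graph and reported as percent growth inhibition.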

Malme-3M = experiment: Growth inhibition of human MALME-3M cells at 10 uM after 48 hrs; conditions: read-out: GI; method in brief: as §1
LOX IMVI = experiment: Growth inhibition of human LOXIMVI cells at 10 uM after 48 hrs; conditions: read-out: GI; method in brief: as §1
U-251 = experiment: Growth inhibition of human U251 cells at 10 uM after 48 hrs; conditions: U-251, 48 h, read-out: GI
Method in brief: (§2)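 NCI 60-cell-line disease-oriented human tumor panel, single-dose primary screen at 10 µM. Data given as mean-graph percent growth of treated cells, reported as percent growth inhibition (GI %).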

SNB-75 = experiment: Growth inhibition of human SNB75 cells at 10 uM after 48 hrs; conditions: SNB-75, 48 h, read-out: GI; method in brief: as §2
SNB-19 = experiment: Growth inhibition of human SNB19 cells at 10 uM after 48 hrs; conditions: SNB-19, 48 h, read-out: GI; method in brief: as §2
[1] = Growth inhibition of human SF539 cells at 10 uM after 48 hrs; conditions: SF-539, 48 h, read-out: GI; method in brief: as §2
SF-268 = experiment: Growth inhibition of human SF268 cells at 10 uM after 48 hrs; conditions: SF-268, 48 h, read-out: GI; method in brief: as §2
SW-620 = experiment: Growth inhibition of human SW620 cells at 10 uM after 48 hrs; conditions: SW-620, 48 h, read-out: GI; method in brief: as §2
NCI-H322M = experiment: Growth inhibition of human NCI-H322M cells at 10 uM after 48 hrs; conditions: read-out: GI; method in brief: as §1
NCI-H23 = experiment: Growth inhibition of human NCI-H23 cells at 10 uM after 48 hrs; conditions: NCI-H23, 48 h, read-out: GI; method in brief: as §1
NCI-H226 = experiment: Growth inhibition of human NCI-H226 cells at 10 uM after 48 hrs; conditions: NCI-H226, 48 h, read-out: GI; method in brief: as §1
HOP-62 = experiment: Growth inhibition of human HOP62 cells at 10 uM after 48 hrs; conditions: HOP-62, 48 h, read-out: GI; method in brief: as §1
[2] = Growth inhibition of human EKVX cells at 10 uM after 48 hrs; conditions: read-out: GI; method in brief: as §1
A549 = experiment: Growth inhibition of human A549 cells at 10 uM after 48 hrs; conditions: A549, 48 h, read-out: GI; method in brief: as §1
SR = experiment: Growth inhibition of human SR cells at 10 uM after 48 hrs; conditions: read-out: GI; method in brief: as §2
K562 = experiment: Growth inhibition of human K562 cells at 10 uM after 48 hrs; conditions: K562, 48 h, read-out: GI; method in brief: as §1
HL-60(TB) = experiment: Growth inhibition of human HL-60(TB) cells at 10 uM after 48 hrs; conditions: HL-60, 48 h, read-out: GI
Method in brief: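 NCI 60-cell-line human tumour panel covering nine subpanels (leukaemia, non-small cell lung, colon, CNS, melanoma, ovarian, renal, prostate, breast), run at the NCI facility. Primary screen tested a single dose of each compound. Read-out was percent growth of treated cells versus untreated cells, reported from the mean graph as percentage growth inhibition.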

T47D = experiment: Growth inhibition of human T47D cells at 10 uM after 48 hrs; conditions: read-out: GI; method in brief: as §2
[3] = Growth inhibition of human Hs 578T cells at 10 uM after 48 hrs; conditions: read-out: GI; method in brief: as §1
MCF7 = experiment: Growth inhibition of human MCF7 cells at 10 uM after 48 hrs; conditions: MCF7, 48 h, read-out: GI; method in brief: as §1
MDA-MB-231 = experiment: Growth inhibition of human MDA-MB-231 cells at 10 uM after 48 hrs; conditions: MDA-MB-231, 48 h, read-out: GI; method in brief: as §1
PC-3 = experiment: Growth inhibition of human PC3 cells at 10 uM after 48 hrs; conditions: PC-3, 48 h, read-out: GI; method in brief: as §1
TK-10 = experiment: Growth inhibition of human TK10 cells at 10 uM after 48 hrs; conditions: TK-10, 48 h, read-out: GI; method in brief: as §2
[4] = Growth inhibition of human UO31 cells at 10 uM after 48 hrs; conditions: UO-31, 48 h, read-out: GI; method in brief: as §2
ACHN = experiment: Growth inhibition of human ACHN cells at 10 uM after 48 hrs; conditions: read-out: GI; method in brief: as §1
SK-OV-3 = experiment: Growth inhibition of human SKOV3 cells at 10 uM after 48 hrs; conditions: SK-OV-3, 48 h, read-out: GI; method in brief: as §2
[5] = Growth inhibition of human NCI-ADR-RES cells at 10 uM after 48 hrs; conditions: read-out: GI; method in brief: as §1
OVCAR-8 = experiment: Growth inhibition of human OVCAR8 cells at 10 uM after 48 hrs; conditions: OVCAR-8, 48 h, read-out: GI; method in brief: as §1
[6] = Growth inhibition of human OVCAR5 cells at 10 uM after 48 hrs; conditions: OVCAR-5, 48 h, read-out: GI; method in brief: as §1
OVCAR-3 = experiment: Growth inhibition of human OVCAR3 cells at 10 uM after 48 hrs; conditions: OVCAR-3, 48 h, read-out: GI; method in brief: as §1
[7] = Growth inhibition of human OVCAR4 cells at 10 uM after 48 hrs; conditions: OVCAR-4, 48 h, read-out: GI; method in brief: as §1
SK-MEL-5 = experiment: Growth inhibition of human SK-MEL-5 cells at 10 uM after 48 hrs; conditions: SK-MEL-5, 48 h, read-out: GI; method in brief: as §2
SK-MEL-28 = experiment: Growth inhibition of human SK-MEL-28 cells at 10 uM after 48 hrs; conditions: SK-MEL-28, 48 h, read-out: GI; method in brief: as §2
SK-MEL-2 = experiment: Growth inhibition of human SK-MEL-2 cells at 10 uM after 48 hrs; conditions: SK-MEL-2, 48 h, read-out: GI; method in brief: as §2

| SMILES | inhibition of growth at 10 µM (MDA-MB-435) [%] | inhibition of growth at 10 µM (Malme-3M) [%] | inhibition of growth at 10 µM (LOX IMVI) [%] | inhibition of growth at 10 µM (U-251) [%] | inhibition of growth at 10 µM (SNB-75) [%] | inhibition of growth at 10 µM (SNB-19) [%] | inhibition of growth at 10 µM [1] [%] | inhibition of growth at 10 µM (SF-268) [%] | inhibition of growth at 10 µM (SW-620) [%] | inhibition of growth at 10 µM (NCI-H322M) [%] | inhibition of growth at 10 µM (NCI-H23) [%] | inhibition of growth at 10 µM (NCI-H226) [%] | inhibition of growth at 10 µM (HOP-62) [%] | inhibition of growth at 10 µM [2] [%] | inhibition of growth at 10 µM (A549) [%] | inhibition of growth at 10 µM (SR) [%] | inhibition of growth at 10 µM (K562) [%] | inhibition of growth at 10 µM (HL-60(TB)) [%] | inhibition of growth at 10 µM (T47D) [%] | inhibition of growth at 10 µM [3] [%] | also measured |
| --- | --- | --- | --- | --- | --- | --- | --- | --- | --- | --- | --- | --- | --- | --- | --- | --- | --- | --- | --- | --- | --- |
| COc1ccc(/C=C2\CCCc3c2nc(C)nc3-c2ccc(OC)cc2)cc1 | 40.5 | < 30 | < 30 | < 30 | < 30 | < 30 | < 30 | < 30 | < 30 | < 30 | < 30 | < 30 | < 30 | < 30 | < 30 | < 30 | < 30 | < 30 | < 30 | < 30 | inhibition of growth at 10 µM (MCF7): < 30%; inhibition of growth at 10 µM (MDA-MB-231): < 30%; inhibition of growth at 10 µM (PC-3): < 30%; inhibition of growth at 10 µM (TK-10): < 30%; inhibition of growth at 10 µM [4]: < 30%; inhibition of growth at 10 µM (ACHN): < 30%; inhibition of growth at 10 µM (SK-OV-3): < 30%; inhibition of growth at 10 µM [5]: < 30%; inhibition of growth at 10 µM (OVCAR-8): < 30%; inhibition of growth at 10 µM [6]: < 30%; inhibition of growth at 10 µM (OVCAR-3): < 30%; inhibition of growth at 10 µM [7]: < 30%; inhibition of growth at 10 µM (SK-MEL-5): < 30%; inhibition of growth at 10 µM (SK-MEL-28): < 30%; inhibition of growth at 10 µM (SK-MEL-2): < 30% |
| Cc1nc2c(c(-c3ccc(Br)cc3)n1)CCC/C2=C\c1ccc(Br)cc1 | < 30 | < 30 | < 30 | < 30 | < 30 | < 30 | < 30 | < 30 | < 30 | < 30 | < 30 | < 30 | < 30 | < 30 | < 30 | < 30 | < 30 | < 30 | < 30 | < 30 | inhibition of growth at 10 µM (MCF7): 56.7%; inhibition of growth at 10 µM (MDA-MB-231): < 30%; inhibition of growth at 10 µM (PC-3): < 30%; inhibition of growth at 10 µM (TK-10): < 30%; inhibition of growth at 10 µM [4]: < 30%; inhibition of growth at 10 µM (ACHN): < 30%; inhibition of growth at 10 µM (SK-OV-3): < 30%; inhibition of growth at 10 µM [5]: < 30%; inhibition of growth at 10 µM (OVCAR-8): < 30%; inhibition of growth at 10 µM [6]: < 30%; inhibition of growth at 10 µM (OVCAR-3): < 30%; inhibition of growth at 10 µM [7]: < 30%; inhibition of growth at 10 µM (SK-MEL-5): < 30%; inhibition of growth at 10 µM (SK-MEL-28): < 30%; inhibition of growth at 10 µM (SK-MEL-2): < 30% |
| Cc1nc2c(c(-c3ccc(Cl)cc3)n1)CCC/C2=C\c1ccc(Cl)cc1 | 77.7 | < 30 | 63.2 | 44 | < 30 | < 30 | < 30 | < 30 | < 30 | < 30 | < 30 | < 30 | < 30 | < 30 | < 30 | < 30 | < 30 | < 30 | < 30 | < 30 | inhibition of growth at 10 µM (MCF7): 68.7%; inhibition of growth at 10 µM (MDA-MB-231): < 30%; inhibition of growth at 10 µM (PC-3): < 30%; inhibition of growth at 10 µM (TK-10): < 30%; inhibition of growth at 10 µM [4]: < 30%; inhibition of growth at 10 µM (ACHN): < 30%; inhibition of growth at 10 µM (SK-OV-3): < 30%; inhibition of growth at 10 µM [5]: < 30%; inhibition of growth at 10 µM (OVCAR-8): < 30%; inhibition of growth at 10 µM [6]: < 30%; inhibition of growth at 10 µM (OVCAR-3): < 30%; inhibition of growth at 10 µM [7]: < 30%; inhibition of growth at 10 µM (SK-MEL-5): < 30%; inhibition of growth at 10 µM (SK-MEL-28): < 30%; inhibition of growth at 10 µM (SK-MEL-2): < 30% |
